# Reference: ChEMBL document CHEMBL3352485 (J Med Chem, 2014)
# pEC50, pKi: −log10 of the molar value. Activity calls are given as the source filed them. The calls are words filed in the database; no cut-off is given here. Where a SMILES comes first, the peptide text is derived from it. [ ]: non-standard residue; d: D form. Arg(Me) = CNC(=N)NCCC[C@H](N)C(=O)O; d4Pal = N[C@H](Cc1ccncc1)C(=O)O; azaGly = NNC(=O)O
# How the values were obtained:
# [1] = Stability of the compound in aqueous solution (JP1) assessed as residual ratio at pH 1.2 up to 2 weeks by HPLC analysis relative to initial level; type: physicochemical
# Summary of the method: (§1)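 Peptides in aqueous solution at pH 1.2 (JP1, containing 10% acetonitrile), 3, 5 or 7 were kept in the dark at 37 °C for up to 2 weeks. Peptide remaining was quantified from HPLC peak area, with detection at 230–280 nm. The residual ratio (stability index) was expressed relative to the time-0 amount, taken as 100%.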
# Rattus norvegicus [2] = experiment: Testosterone-suppressive activity in Crl:CD(SD) rat assessed as number of animal with plasma testosterone level below the limit of detection at 0.1 nmol/hr, sc through osmotic pumps measured after 6 days by RIA; type: functional
# Summary of the method: (§2)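 Peptide was dissolved in distilled water or 50% DMSO as 0.1–2 mM pump solutions and delivered by ALZET osmotic pumps implanted subcutaneously in the back of 9-week-old male Crl:CD(SD) rats (n = 5) under ether. Controls received distilled-water pumps. After 6 days, rats were decapitated and plasma was recovered with aprotinin/EDTA. Testosterone was measured by RIA, and the number of rats below the detection limit (0.04 ng/mL) was counted.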
# [3] = Volume of distribution at steady state in Sprague-Dawley rat at 1 mg/kg, iv after 24 hrs by LC-MS/MS analysis; type: ADME, organism-based; parameters: dose 1 mg/kg, route intravenous; conditions: in vivo, read-out: Vdss
# Summary of the method: (§3)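 Male Crl:CD(SD) rats (3 per group) got a single intravenous dose of 1 mg/kg. Blood was drawn at 5, 10, 15 and 30 min and at 1, 2, 4, 8 and 24 h. Plasma proteins were removed with 0.2% formic acid/methanol and acetonitrile, and the supernatant was treated with 0.4% formic acid. Peptide was quantified by LC-MS. Noncompartmental parameters were derived per rat, reported as mean ± SD (n = 3).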
# [4] = Total clearance in Sprague-Dawley rat at 1 mg/kg, iv after 24 hrs by LC-MS/MS analysis; type: ADME, organism-based; parameters: dose 1 mg/kg, route intravenous; conditions: in vivo; summary of the method: as §3
# KiSS-1 receptor [5] = biological target: T1, KiSS-1 receptor (Rattus norvegicus, UniProt Q924U1); experiment: Agonist activity at rat KISS1R transfected in CHO cells assessed as intracellular calcium flux after 24 hrs by functional FLIPR assay; type: cell-based
# [6] = C5min in Sprague-Dawley rat at 1 mg/kg, iv after 5 mins by LC-MS/MS analysis; conditions: in vivo, read-out: Cmin
# KiSS-1 receptor [7] = biological target: T2, KiSS-1 receptor (Homo sapiens, UniProt Q969F8); experiment: Agonist activity at human KISS1R transfected in CHO cells assessed as intracellular calcium flux after 24 hrs by functional FLIPR assay; type: cell-based
# Summary of the method: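 CHO cells stably expressing human KISS1R were seeded at 15 000 cells/mL, cultured 24 h, then loaded with fluo-3 for 1 h at 37 °C in HBSS/HEPES (pH 7.4) with probenecid and FBS. Cells were washed in HBSS with 2.5 mM probenecid. Peptides came from 1 mM DMSO stocks diluted in buffer containing probenecid, 0.2% BSA and 0.1% CHAPS. Fluorescence was recorded on FLIPR for 3 min; peak counts over 0–180 s gave agonist activity.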
# [8] = Mean residence time in Sprague-Dawley rat at 1 mg/kg, iv after 24 hrs by LC-MS/MS analysis; type: ADME, organism-based; parameters: dose 1 mg/kg, route intravenous; conditions: in vivo; summary of the method: as §3
# [9] = AUC (0 to 24 hrs) in Sprague-Dawley rat at 1 mg/kg, iv after 24 hrs by LC-MS/MS analysis; type: ADME, organism-based; parameters: time < 24 hr, dose 1 mg/kg, route intravenous; conditions: plasma; summary of the method: as §3
# [10] = Stability of the compound in aqueous solution assessed as residual ratio at pH 5 up to 1 week by HPLC analysis relative to initial level; type: physicochemical; summary of the method: as §1
# [11] = Mean residence time in Sprague-Dawley rat at 1 mg/kg, sc after 24 hrs by LC-MS/MS analysis; type: ADME, organism-based; parameters: dose 1 mg/kg, route subcutaneous; conditions: in vivo
# Summary of the method: (§4)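 Single subcutaneous dose of 1 mg/kg in male Crl:CD(SD) rats, n = 3 per group. Blood was sampled from 5 min to 24 h (5, 10, 15, 30 min; 1, 2, 4, 8, 24 h). Plasma was deproteinized with formic acid/methanol and acetonitrile, and peptide levels were measured by LC-MS. Noncompartmental analysis per animal gave Cmax, Tmax, AUC0-24h, MRT and BA; values are mean ± SD (n = 3).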
# [12] = Stability of the compound in aqueous solution (JP1) assessed as residual ratio at pH 1.2 up to 1 week by HPLC analysis relative to initial level; type: physicochemical; summary of the method: as §1
# [13] = Cmax in Sprague-Dawley rat at 1 mg/kg, sc after 24 hrs by LC-MS/MS analysis; type: ADME, organism-based; parameters: dose 1 mg/kg, route subcutaneous; conditions: in vivo; summary of the method: as §4
# [14] = Stability of the compound in aqueous solution assessed as residual ratio at pH 3 up to 1 week by HPLC analysis relative to initial level; type: physicochemical; summary of the method: as §1
# KiSS-1 receptor [15] = biological target: T2, KiSS-1 receptor; experiment: Displacement of radioligand from human KISS1R transfected in CHO cells; type: cell-based
# Summary of the method: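 Binding used membrane fractions prepared from CHO cells expressing recombinant human KISS1R.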
# Rattus norvegicus [16] = experiment: Testosterone-suppressive activity in Crl:CD(SD) rat assessed as number of animal with plasma testosterone level below the limit of detection at 2 nmol/hr, sc through osmotic pumps measured after 6 days by RIA; type: functional; summary of the method: as §2
# Rattus norvegicus [17] = experiment: Testosterone-suppressive activity in Crl:CD(SD) rat assessed as number of animal with plasma testosterone level below the limit of detection at 0.5 nmol/hr, sc through osmotic pumps measured after 6 days by RIA; type: functional; summary of the method: as §2
# [18] = Stability of the compound in aqueous solution assessed as residual ratio at pH 5 up to 2 weeks by HPLC analysis relative to initial level; type: physicochemical; summary of the method: as §1
# [19] = Stability of the compound in aqueous solution assessed as residual ratio at pH 7 up to 1 week by HPLC analysis relative to initial level; type: physicochemical; summary of the method: as §1
# [20] = Stability of the compound in aqueous solution assessed as residual ratio at pH 7 up to 2 weeks by HPLC analysis relative to initial level; type: physicochemical; summary of the method: as §1
# [21] = Stability of the compound in aqueous solution assessed as residual ratio at pH 3 up to 2 weeks by HPLC analysis relative to initial level; type: physicochemical; summary of the method: as §1
# [22] = Tmax in Sprague-Dawley rat at 1 mg/kg, sc after 24 hrs by LC-MS/MS analysis; type: ADME, organism-based; parameters: dose 1 mg/kg, route subcutaneous; conditions: in vivo; summary of the method: as §4
# Rattus norvegicus [23] = experiment: Testosterone-suppressive activity in Crl:CD(SD) rat assessed as number of animal with plasma testosterone level below the limit of detection at 0.3 nmol/hr, sc through osmotic pumps measured after 6 days by RIA; type: functional; summary of the method: as §2
# [24] = AUC (0 to 24 hrs) in Sprague-Dawley rat at 1 mg/kg, sc after 24 hrs by LC-MS/MS analysis; type: ADME, organism-based; parameters: time < 24 hr, dose 1 mg/kg, route subcutaneous; conditions: plasma; summary of the method: as §4
# KiSS-1 receptor [25] = biological target: T1, KiSS-1 receptor; experiment: Displacement of radioligand from rat KISS1R transfected in CHO cells; type: cell-based
# [26] = Bioavailability in Sprague-Dawley rat at 1 mg/kg, sc after 24 hrs by LC-MS/MS analysis; type: ADME, organism-based; conditions: in vivo; summary of the method: as §4
# Rattus norvegicus [27] = experiment: Testosterone-suppressive activity in Crl:CD(SD) rat assessed as number of animal with plasma testosterone level below the limit of detection at 0.05 mol/hr, sc through osmotic pumps measured after 6 days by RIA; type: functional
# Rattus norvegicus [28] = experiment: Testosterone-suppressive activity in Crl:CD(SD) rat assessed as plasma testosterone level below the limit of detection at 10 to 100 pmol/hr, sc continuous administration through osmotic pumps measured up to 1 week by RIA; type: functional, organism-based
# Summary of the method: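 Peptide in 50% DMSO was diluted in distilled water to 10, 30 or 100 μM pump solutions, giving 10–100 pmol/h by subcutaneous ALZET osmotic pump in male Crl:CD(SD) rats (n = 5). Vehicle served as control. Plasma testosterone was measured by RIA after 1 or 4 weeks, with values below 0.04 ng/mL set to 0.04. Results are mean ± SD of five rats, tested by one-tailed Shirley–Williams test versus vehicle.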
# Rattus norvegicus [29] = experiment: Testosterone-suppressive activity in Crl:CD(SD) rat assessed as number of animal with plasma testosterone level below the limit of detection […], sc through osmotic pumps measured after 6 days by RIA; type: functional
# Rattus norvegicus [30] = experiment: Testosterone-suppressive activity in Crl:CD(SD) rat assessed as number of animal with plasma testosterone level below the limit of detection at 0.03 mol/hr, sc through osmotic pumps measured after 6 days by RIA; type: functional
# T2 sequence (Q969F8 whole entry): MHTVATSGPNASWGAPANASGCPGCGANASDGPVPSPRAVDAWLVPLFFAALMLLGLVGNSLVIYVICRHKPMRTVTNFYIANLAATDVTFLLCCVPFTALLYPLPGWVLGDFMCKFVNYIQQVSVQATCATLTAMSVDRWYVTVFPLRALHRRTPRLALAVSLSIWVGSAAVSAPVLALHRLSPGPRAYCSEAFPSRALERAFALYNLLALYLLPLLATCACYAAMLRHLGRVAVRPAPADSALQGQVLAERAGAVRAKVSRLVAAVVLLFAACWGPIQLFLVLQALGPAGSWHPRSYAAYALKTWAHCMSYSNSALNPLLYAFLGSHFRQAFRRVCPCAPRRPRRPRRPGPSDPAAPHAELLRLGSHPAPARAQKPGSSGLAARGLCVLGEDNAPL
# T1 sequence (Q924U1 whole entry): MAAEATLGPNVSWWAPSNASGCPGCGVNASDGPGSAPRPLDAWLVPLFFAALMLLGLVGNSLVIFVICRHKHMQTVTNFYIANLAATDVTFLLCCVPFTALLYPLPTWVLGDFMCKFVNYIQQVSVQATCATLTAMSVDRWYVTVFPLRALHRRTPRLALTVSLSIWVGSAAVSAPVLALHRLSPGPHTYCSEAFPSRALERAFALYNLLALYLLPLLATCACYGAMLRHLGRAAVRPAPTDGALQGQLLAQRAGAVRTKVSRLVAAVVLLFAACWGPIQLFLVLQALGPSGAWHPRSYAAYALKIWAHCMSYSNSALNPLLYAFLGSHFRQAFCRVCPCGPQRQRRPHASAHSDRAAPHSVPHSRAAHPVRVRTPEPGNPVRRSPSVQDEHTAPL
SMILES,remaining at 336 h [1] [%],Activity (Rattus norvegicus [2]),Vd [3] [L/kg],clearance [4] [L/h/kg],pEC50 (KiSS-1 receptor [5]),concentration at 5 min [6] [µg/mL],pEC50 (KiSS-1 receptor [7]),MRT [8] [min],AUC(0-t) at 24 h [9] [µg·h/mL],remaining at 168 h [10] [%],MRT [11] [min],remaining at 168 h [12] [%],Cmax [13] [µg/mL],remaining at 168 h [14] [%],pKi (KiSS-1 receptor [15]),remaining at 336 h [18] [%],remaining at 168 h [19] [%],remaining at 336 h [20] [%],remaining at 336 h [21] [%],Tmax [22] [min],further results
CNC(=N)NCCC[C@H](NC(=O)[C@H](CC(C)C)NC(=O)NNC(=O)[C@H](Cc1ccccc1)NC(=O)[C@H](CO)NC(=O)[C@H](CC(N)=O)NC(=O)[C@@H](Cc1ccncc1)NC(=O)[C@H](N)Cc1ccc(O)cc1)C(=O)N[C@@H](Cc1ccccc1)C(N)=O [KISS1-305] (H-[dY][d4Pal]NSF[azaGly]L[Arg(Me)]F-NH2),32.8,0 rats (n = 5),1.58,4.2,8.00,0.969,8.59,22.8,0.239,94.8,36.6,60.3,0.145,99.4,9.96,91.2,54.9,28,100,8.4,Activity (Rattus norvegicus [16]): 100%; Activity (Rattus norvegicus [17]): 60%; Activity (Rattus norvegicus [23]): 0%; AUC(0-t) at 24 h [24]: 0.096 µg·h/mL; pKi (KiSS-1 receptor [25]): 9.85
CNC(=N)NCCC[C@H](NC(=O)[C@H](CC(C)C)NC(=O)NNC(=O)[C@H](Cc1ccccc1)NC(=O)[C@@H](NC(=O)[C@H](CC(N)=O)NC(=O)[C@@H](Cc1ccncc1)NC(=O)[C@@H](Cc1ccc(O)cc1)NC(C)=O)[C@@H](C)O)C(=O)N[C@@H](Cc1c[nH]c2ccccc12)C(N)=O,33,–,0.547,0.794,8.39,2.07,9.12,41.4,1.26,98.5,64.2,58.3,0.09,98.7,10.05,97,82.6,69.8,96.8,25.2,bioavailability [26]: 12.1%; Activity (Rattus norvegicus [27]): 5%; inhibition (Rattus norvegicus [28]): Active; Activity (Rattus norvegicus [29]): 2 animals; AUC(0-t) at 24 h [24]: 0.152 µg·h/mL; pKi (KiSS-1 receptor [25]): 9.77
CNC(=N)NCCC[C@H](NC(=O)[C@H](CC(C)C)NC(=O)NNC(=O)[C@H](Cc1ccccc1)NC(=O)[C@@H](NC(=O)[C@H](CC(N)=O)NC(=O)[C@@H](Cc1c[nH]c2ccccc12)NC(=O)[C@H](N)Cc1ccc(O)cc1)[C@@H](C)O)C(=O)N[C@@H](Cc1c[nH]c2ccccc12)C(N)=O,39.1,0 rats (n = 5),1.46,2,8.39,1.44,9.00,43.8,0.503,98.8,52.8,64.9,0.047,98.7,10.44,96.5,84.9,72.8,98.2,11.4,bioavailability [26]: 9.2%; Activity (Rattus norvegicus [16]): 100%; Activity (Rattus norvegicus [17]): 60%; Activity (Rattus norvegicus [23]): 60%; AUC(0-t) at 24 h [24]: 0.046 µg·h/mL
CNC(=N)NCCC[C@H](NC(=O)[C@H](CC(C)C)NC(=O)NNC(=O)[C@H](Cc1ccccc1)NC(=O)[C@@H](NC(=O)[C@H](CC(N)=O)NC(=O)[C@@H](Cc1c[nH]c2ccccc12)NC(=O)CCc1ccc(O)cc1)[C@@H](C)O)C(=O)N[C@@H](Cc1c[nH]c2ccccc12)C(N)=O,–,100%,–,–,8.96,–,9.52,–,–,–,–,–,–,–,10.41,–,–,–,–,–,Activity (Rattus norvegicus [29]): 0 animals
CCCC(=O)N[C@H](Cc1ccc(O)cc1)C(=O)N[C@H](Cc1c[nH]c2ccccc12)C(=O)N[C@@H](CC(N)=O)C(=O)N[C@H](C(=O)N[C@@H](Cc1ccccc1)C(=O)NNC(=O)N[C@@H](CC(C)C)C(=O)N[C@@H](CCCNC(=N)NC)C(=O)N[C@@H](Cc1c[nH]c2ccccc12)C(N)=O)[C@@H](C)O,–,3 rats (n = 5),–,–,8.43,–,9.10,–,–,–,–,–,–,–,–,–,–,–,–,–,Activity (Rattus norvegicus [30]): 0%; pKi (KiSS-1 receptor [25]): 9.96
